Measurements published in the RNAGym collection of RNA variant scans (doi:10.1002/anie.201605470).

B1: Osa-1-4 twister ribozyme (parent)
chain: CCGCCUAACACUGCCAAUGCCGGUCCCAAGCCCGGAUAAAAGUGGAGGGGGCGG

Variants of: B1
Experiment: self-cleavage, relative activity (ratio to wild type); higher = more cleavage; co-transcriptional
Outline: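 The 48 positions downstream of the cleavage site in a 54-nucleotide Oryza sativa twister ribozyme template were synthesised at 97 % wild-type base and 1 % of each other base. The template was transcribed in vitro at 37 °C for 2 h, with self-cleavage allowed during transcription. Reads with or without upstream sequence after deep sequencing marked cleavage status, and relative activity is fraction cleaved normalised to wild type.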

self-cleavage, 0.31:
C25U C31G
C25U C33U

self-cleavage, 0.9:
C25U C52U

self-cleavage, 0.14:
C25A U37C
C25U G19A

self-cleavage, 0.59:
C25A G50A

self-cleavage, 0.17:
C25U C27U

self-cleavage, 0.25:
C25A U37G
C25G G54U

self-cleavage, 0.09:
C25A G53A
C25G C32G
C25G G22A
C25G G42A
C25G G50C

self-cleavage, 0.28:
C25A G54U

self-cleavage, 0.05:
C25A G44A
C25A G51C
C25A G53U
C25G C31U
C25G G35C
C25G G44U
C25G G47A
C25G U12C
C25U G23U
C25U G30U

self-cleavage, 0.1:
C25A G44C
C25A G51A
C25A U18A
C25U C32G

self-cleavage, 0.01:
C25G C26A
C25G G13C
C25G G13U

self-cleavage, 0.02:
C25G C9A
C25G C27A
C25G C31A
C25G G30A
C25G G30C
C25G G30U
C25G G42U
C25G G45U
C25G G47C
C25G G48U
C25G G53C
C25G U24G
C25U G13C

self-cleavage, 0.27:
C25A G50C

self-cleavage, 0.15:
C25A U18C

self-cleavage, 0.61:
C25G G49U

self-cleavage, 0.21:
C25U C26U

self-cleavage, 0.74:
C25U G22A

self-cleavage, 0.06:
C25A G44U
C25A G51U
C25A U12A
C25A U12G
C25A U43A
C25A U43C
C25A U43G
C25G C33U
C25G G19A
C25G G22U
C25G G23A
C25G G34C
C25G G42C
C25G G44A
C25G G44C
C25G G53U
C25G U12A
C25G U43C
C25U C27A
C25U C27G
C25U C32A
C25U C33A
C25U C33G
C25U G23C

self-cleavage, 0.66:
C25U C52A

self-cleavage, 0.08:
C25A G54C
C25G C52A
C25G G34A
C25G G53A
C25G U18A
C25G U43A
C25U C26G
C25U C32U
C25U G19U

self-cleavage, 0.93:
C25U

self-cleavage, 0.13:
C25A G49A
C25G U18C
C25G U37G
C25U C31U

self-cleavage, 0.42:
C25A G50U

self-cleavage, 0.03:
C25A G45A
C25A G45C
C25A G45U
C25A G47C
C25A G48A
C25A G48C
C25A G48U
C25A G53C
C25G C9U
C25G C32A
C25G C33A
C25G G13A
C25G G19C
C25G G22C
C25G G45A
C25G G45C
C25G G47U
C25G G48C
C25G G51C
C25G U24A
C25G U24C
C25U G13U
C25U G30A
C25U G30C

self-cleavage, 0.47:
C25U G22U

self-cleavage, 0.12:
C25A G54A
C25G
C25G C26G
C25G C52G
C25G G35A
C25G G50A
C25G U37A
C25G U37C

self-cleavage, 0.33:
C25U C9U

self-cleavage, 0.18:
C25G U18G
C25U C9G

self-cleavage, 0.07:
C25G C9G
C25G C26U
C25G C27G
C25G C27U
C25G G34U
C25G G35U
C25G G49A
C25G G51A
C25G G54C
C25U G13A
C25U G22C

self-cleavage, 0.35:
C25A U18G

self-cleavage, 0.23:
C25G C31G
C25U C9A

self-cleavage, 0.11:
C25A U37A
C25G C52U
C25G G50U
C25G G54A
C25U G23A

self-cleavage, 0.82:
C25A G49U

self-cleavage, 0.7:
C25G G49C

self-cleavage, 0.04:
C25A G47A
C25A G47U
C25A G49C
C25A U12C
C25A U24A
C25A U24C
C25A U24G
C25G C32U
C25G C33G
C25G G19U
C25G G23C
C25G G23U
C25G G48A
C25G G51U
C25G U12G
C25G U43G
C25U C26A
C25U C31A
C25U G19C

self-cleavage, 0.8:
C25U C52G
